Sampled rows, rich in hits. Any-hit rate of the full collection: about 2.4%.
SUMO1-SIM PPI: modulators of SUMO1 protein-protein interactions, primary screen, biochemical, uHTS | SUMO1 binding to a labelled peptide, TR-FRET, 1 h | 0.33% of 360,000 active | Small ubiquitin-related modifier 1 (Homo sapiens), P63165 | inhibition, % at 20 µM; in the data active = inhibition above about 37%
DNMT1 inh: human DNMT1 methyltransferase inhibitors, primary screen, biochemical, molecular beacon, fluorescence, HinP1I cleavage, uHTS; DNA (cytosine-5)-methyltransferase 1 (Homo sapiens), P26358; AID 588458, 2011; 0.83% of 360,000 active; inhibition (reported as % activation of signal), % at 10 µM; in the data active = inhibition above about 50%
LMPTP block: LMPTP phosphatase inhibitors, primary screen, biochemical, fluorescence intensity, uHTS; inhibition, % at 20 µM; recombinant LMPTP-A, OMFP fluorogenic substrate; 0.22% of 360,000 active; Low molecular weight phosphotyrosine protein phosphatase (Homo sapiens), P24666;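 active = compounds that cut the enzyme signal by at least half of the control window in the single-dose screen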;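 note: plate controls were DMSO wells with enzyme plus substrate for no effect and substrate without enzyme for full effect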
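Assay system: LMPTP-A, protein tyrosine phosphatase of low molecular weight / Medium: pH 6.0 Bis-Tris buffer with DTT and Triton X-100 / Schedule: 50 min enzyme reaction at room temperature, protected from light / Measured by: endpoint fluorescence intensity from OMFP dephosphorylation / Read-out basis: % inhibition relative to no-enzyme and uninhibited control wells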
STEP block: STEP phosphatase inhibitors, primary screen, biochemical, fluorescence intensity, uHTS | Tyrosine-protein phosphatase non-receptor type 5 (Homo sapiens), P54829 | recombinant STEP, OMFP fluorogenic substrate | inhibition, % at 20 µM | 0.25% of 360,000 active | AID 588621, 2011;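 active = inhibition at 20 µM, scaled per plate between control wells, above about 37%, limit read from the data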;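 note: 0% = DMSO with enzyme and substrate and 100% = substrate only without enzyme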
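Assay system: isolated STEP enzyme. Buffer or medium: pH 6.0 Bis-Tris with DTT and Tween 20. Also added: fluorogenic phosphatase substrate OMFP at 25 µM final. Dosing: 20 µM, 1% DMSO. Timing: 20 min reaction, room temperature, in the dark. Measured by: fluorescence intensity, excitation 480 nm, emission 540 nm. Evaluation: normalized % inhibition.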
NadD inh: inhibitors of S. aureus NadD, primary screen, biochemical, colorimetric, uHTS | Nicotinate-nucleotide adenylyltransferase NadD (Staphylococcus aureus N315) | purified NadD enzyme, colorimetric absorbance read-out | inhibition, % at 20 µM | 0.78% of 360,000 active | AID 602399, 2012; in the data active = inhibition above about 26%
Scp-1 inhibitor: Scp-1 phosphatase inhibitors, primary screen, biochemical, colorimetric, uHTS. Carboxy-terminal domain RNA polymerase II polypeptide A small phosphatase 1 (Homo …. Recombinant Scp1, phosphopeptide, malachite green phosphate absorbance. inhibition, % at 20 µM. 0.88% of 340,000 active. AID 493091, 2011;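 active = inhibition above about 50% at 20 µM, limit read from the data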;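 note: plate controls were DMSO wells with enzyme for no effect and wells lacking enzyme for full effect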
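Assay system: SCP-1 catalytic fragment, aa 76-261 | Buffer or medium: Tris acetate buffer pH 5.5 with MgCl2 and Tween-20 | Compound: One concentration, 20 µM, with 1.0% DMSO | Also added: Phospho 17-mer peptide substrate | Signal: Absorbance at 630 nm | Incubation: 45 min enzyme reaction at room temperature | Measure: % inhibition of SCP-1 phosphate liberation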
NadD inh conf: inhibitors of S. aureus NadD, confirmation, biochemical, colorimetric, single concentration; shares compounds with NadD inh; purified S. aureus NadD, colorimetric enzyme assay; inhibition, % at 20 µM; 13% of 2,000 active; in the data active = inhibition mostly above about 42%, no sharp cut-off; inactive = mostly below about 42%
* hit, by the source's call; . = not tested or not shown.

SMILES	SUMO1-SIM PPI	DNMT1 inh	LMPTP block	STEP block	NadD inh	Scp-1 inhibitor	NadD inh conf
O=C(Cc1ccccc1)NCCCc1ccccc1	0	1	1	-4	0	-1	.
NC(=O)c1c(NC(=O)COC(=O)CSc2nnc(-c3ccc(Cl)cc3)o2)sc2c1CCC2	10	16	3	0	40*	-2	8
Cc1cc(C)nc(NC(=NCCc2c[nH]c3ccccc23)NC(=O)Nc2ccc(Cl)c(Cl)c2)n1	2	16	5	0	38*	4	3
Cn1cc(P(=S)(N2CCOCC2)N2CCOCC2)cc1P(=O)(N1CCOCC1)N1CCOCC1	-4	-3	1	8	-6	-4	.
CNc1ccc(Br)cc(C(=O)/C=C/c2cccc(Cl)c2Cl)c1=O	16	46	27	1	49*	-6	16
CN(C(=O)CN1C(=O)S/C(=C\c2ccc(Cl)cc2)C1=O)C1CCS(=O)(=O)C1 (stereo unspecified)	-37	1	1	-2	5	7	.
COc1ccc(C(=O)/C=C/Nc2ccc(S(=O)(=O)Nc3onc(C)c3C)cc2)cc1	6	1	-1	3	4	-4	.
Nc1nn2c(-c3ccccc3)cc(=O)[nH]c2c1N=Nc1ccc(O)cc1	4	-25	25	11	24	-3	.
CCc1c(C)nc(SCc2ccccn2)[nH]c1=O	-5	2	-1	2	-3	-1	.
N#CCc1nn(Cc2ccc(F)cc2)c(=O)c2ccccc12	26	0	2	1	4	5	.
C[C@H](CO)N1C[C@H](C)[C@@H](CN(C)C(=O)Nc2ccc(C(F)(F)F)cc2)Oc2ccc(NC(=O)Nc3ccccc3)cc2C1=O	5	-18	2	-2	17	12	.
CC1CC(C)CN(S(=O)(=O)N2CCC(C(=O)NCCc3ccccc3)CC2)C1 (stereo unspecified)	3	1	-2	-2	-3	0	.
Fc1ccccc1NC(=S)N1CCOCC1	3	4	0	3	-1	-4	.
COc1ccc(COc2cc(-c3cccc(OC)c3)nc3ccc(NC(=O)c4ccc(Cl)cc4)cc23)cc1	-1	-2	7	6	59*	9	11
O=C1CC(c2ccco2)Cc2nc(Nc3nc(-c4ccccc4)c4ccccc4n3)ncc21 (stereo unspecified)	5	48	61*	2	57*	25	32
Cc1ccc(C2C(C=Nc3c(C)n(C)n(-c4ccccc4)c3=O)=C(c3ccccc3)Oc3ccccc32)cc1 (stereo unspecified)	-2	-4	7	4	38*	10	11
O=C(Cc1cccc2ccccc12)Nc1ccc(-c2cc3ccccc3oc2=O)cc1	30	-9	1	3	32*	20	14
CC(=O)c1ccccc1NC(=O)CN1C(=O)CS/C1=C\c1nc(-c2ccc(C)cc2)cs1	-2	-7	3	3	46*	-5	2
COc1ccc(-c2cc(C(=O)Nc3cccc(S(=O)(=O)NCc4ccco4)c3)c3ccccc3n2)cc1OC	-15	-7	2	-5	58*	6	45*
O=C(/C=C/c1cccs1)Nc1cccc(NC(=O)/C=C/c2cccs2)n1	-1	-17	5	1	32*	16	33
CN(C(=O)c1cccc(S(=O)(=O)N2CCOCC2)c1)c1c(N)n(Cc2ccccc2)c(=O)[nH]c1=O	2	-1	0	-1	6	5	.
COc1ccccc1NS(=O)(=O)c1cccc(C(=O)NCC2(N3CCCCC3)CCCCC2)c1	-1	2	1	-1	-7	-2	.
Cc1ccc(NC(=O)CC2Nc3ccccc3NC2=O)cc1Cl (stereo unspecified)	-6	-9	-1	-3	31*	3	14
CC[C@H](C)/C=C(C)/C=C/C(=O)Cc1cc(O)c(C)c(O)c1C=O	12	-14	1	-3	33*	-1	14
CCOC(=O)C1(C)CCN1C(=O)/C=C/c1ccccc1 (stereo unspecified)	-5	3	-1	-1	1	.	.
SMILES	SUMO1-SIM PPI	DNMT1 inh	LMPTP block	STEP block	NadD inh	Scp-1 inhibitor	NadD inh conf
O=C1C2C(c3cccc(/C=C/c4ccccc4)c3)CC=CC2C(c2ccc3ccccc3c2)N1Cc1ccccc1 (stereo unspecified)	1	15	4	4	32*	-2	8
C/C(=N\NC(=O)c1cccc(F)c1)c1ccc(NC(=O)Cc2ccccc2)cc1	4	2	-6	-1	-7	-5	.
Cn1c2ccccc2c2cc(/C=N/NC(=O)c3cc(O)ccc3O)ccc21	34	46	43	34	49*	59*	52*
O=C(O)/C(=C\c1cccc(F)c1)c1ccc(S(=O)(=O)N2CCCC2)s1	-2	27	1	2	0	33	.
CC1CCN(CCCNC(=O)C2CCN(S(=O)(=O)N3CCC4(CC3)OCCO4)CC2)CC1	-5	-1	-2	1	-1	-3	.
O=c1[nH]c(C2CCN(S(=O)(=O)c3ccc(C(F)(F)F)cc3)CC2)nc2c1nnn2Cc1cccc(F)c1	0	-1	4	0	31*	-5	20
CCOC(=O)C1=C(N)n2c(s/c(=C\c3ccco3)c2=O)=C(C(=O)OC(C)C)C1c1ccco1 (stereo unspecified)	1	1	1	1	32*	6	18
CO[C@@H]1CN(C)C(=O)c2cc(NC(=O)NC3CCCCC3)ccc2OC[C@@H](C)N(CC2CCOCC2)C[C@@H]1C	7	.	-2	.	.	.	.
O=C(c1ccc2c(=O)n(Cc3ccc(Cl)cc3)c(=S)[nH]c2c1)N1CCOCC1	4	3	1	-1	-6	-12	.
CCOC(=O)C1CCCN(C(=S)NC2CCCC2)C1 (stereo unspecified)	3	0	0	8	-1	-10	.
COc1ccc(C2CC(c3cccs3)=NN2C(=O)CSc2nc3c(cnn3-c3ccccc3)c(=O)[nH]2)cc1 (stereo unspecified)	-4	-3	2	-2	40*	-17	7

Screening data from PubChem.
